{"source": "ChEMBL document CHEMBL4196175", "about": "“First SAR Study for Overriding NRAS Mutant Driven Acute Myeloid Leukemia” (J Med Chem, 2018)", "key": {"[1]": {"experiment": "AUCinfinity in mouse at 10 mg/kg, po", "type": "ADME, organism-based", "parameters": "dose 10 mg/kg, route oral, time infinity", "conditions": "in vivo"}, "[2]": {"experiment": "AUClast in mouse at 10 mg/kg, po", "type": "ADME, organism-based", "parameters": "dose 10 mg/kg, time 0 - last, route oral", "conditions": "in vivo"}, "[3]": {"experiment": "Half life in mouse at 10 mg/kg, po", "type": "ADME, organism-based", "conditions": "in vivo"}, "[4]": {"experiment": "Tmax in mouse at 10 mg/kg, po", "type": "ADME, organism-based", "conditions": "in vivo"}, "[5]": {"experiment": "MRTinfinity in mouse at 10 mg/kg, po", "type": "ADME, organism-based", "conditions": "in vivo"}, "BaF3 [6]": {"test_system": "BaF3", "experiment": "Induction of apoptosis in mouse BA/F3 cells expressing NRAS-G12D mutant assessed as increase in cleaved PARP levels at 5 uM after 24 hrs by Western blot analysis", "type": "functional, cell-based", "procedure,_shortened": "(§1)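 Cells treated 24 h with indicated concentrations (1 µM; 5 µM also used in Ba/F3-NRAS-G12D); cleaved PARP, cleaved caspase 3, bcl-2 and MCL1 detected by western blot with actin as loading control.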"}, "BaF3 [7]": {"test_system": "BaF3", "experiment": "Induction of apoptosis in mouse BA/F3 cells expressing NRAS-G12D mutant assessed as increase in cleaved caspase-3 levels at 5 uM after 24 hrs by Western blot analysis", "type": "functional, cell-based", "procedure,_shortened": "as §1"}, "[8]": {"biological_target": "Vascular endothelial growth factor receptor 2 (Homo sapiens) (UniProt P35968)", "experiment": "Inhibition of human KDR at 1 uM relative to control"}, "[9]": {"biological_target": "Mitogen-activated protein kinase 11 (Homo sapiens) (UniProt Q15759)", "sequence (Q15759 whole entry)": "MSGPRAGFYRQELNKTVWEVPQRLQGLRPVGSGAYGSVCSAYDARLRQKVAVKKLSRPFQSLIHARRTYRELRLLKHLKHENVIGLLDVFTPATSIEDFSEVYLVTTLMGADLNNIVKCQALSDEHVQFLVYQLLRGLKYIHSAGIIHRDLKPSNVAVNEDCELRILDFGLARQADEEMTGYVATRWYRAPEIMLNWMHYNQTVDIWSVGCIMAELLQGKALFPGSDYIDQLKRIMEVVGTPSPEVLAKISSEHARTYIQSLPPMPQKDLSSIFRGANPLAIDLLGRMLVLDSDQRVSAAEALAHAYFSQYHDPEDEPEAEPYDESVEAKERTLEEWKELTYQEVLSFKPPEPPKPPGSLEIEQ", "experiment": "Inhibition of human P38beta at 1 uM relative to control"}, "[10]": {"biological_target": "Platelet-derived growth factor receptor beta (Homo sapiens) (UniProt P09619)", "experiment": "Inhibition of human PDGFRbeta at 1 uM relative to control"}, "[11]": {"biological_target": "Proto-oncogene tyrosine-protein kinase receptor Ret (Homo sapiens) (UniProt P07949)", "sequence (P07949 whole entry)": "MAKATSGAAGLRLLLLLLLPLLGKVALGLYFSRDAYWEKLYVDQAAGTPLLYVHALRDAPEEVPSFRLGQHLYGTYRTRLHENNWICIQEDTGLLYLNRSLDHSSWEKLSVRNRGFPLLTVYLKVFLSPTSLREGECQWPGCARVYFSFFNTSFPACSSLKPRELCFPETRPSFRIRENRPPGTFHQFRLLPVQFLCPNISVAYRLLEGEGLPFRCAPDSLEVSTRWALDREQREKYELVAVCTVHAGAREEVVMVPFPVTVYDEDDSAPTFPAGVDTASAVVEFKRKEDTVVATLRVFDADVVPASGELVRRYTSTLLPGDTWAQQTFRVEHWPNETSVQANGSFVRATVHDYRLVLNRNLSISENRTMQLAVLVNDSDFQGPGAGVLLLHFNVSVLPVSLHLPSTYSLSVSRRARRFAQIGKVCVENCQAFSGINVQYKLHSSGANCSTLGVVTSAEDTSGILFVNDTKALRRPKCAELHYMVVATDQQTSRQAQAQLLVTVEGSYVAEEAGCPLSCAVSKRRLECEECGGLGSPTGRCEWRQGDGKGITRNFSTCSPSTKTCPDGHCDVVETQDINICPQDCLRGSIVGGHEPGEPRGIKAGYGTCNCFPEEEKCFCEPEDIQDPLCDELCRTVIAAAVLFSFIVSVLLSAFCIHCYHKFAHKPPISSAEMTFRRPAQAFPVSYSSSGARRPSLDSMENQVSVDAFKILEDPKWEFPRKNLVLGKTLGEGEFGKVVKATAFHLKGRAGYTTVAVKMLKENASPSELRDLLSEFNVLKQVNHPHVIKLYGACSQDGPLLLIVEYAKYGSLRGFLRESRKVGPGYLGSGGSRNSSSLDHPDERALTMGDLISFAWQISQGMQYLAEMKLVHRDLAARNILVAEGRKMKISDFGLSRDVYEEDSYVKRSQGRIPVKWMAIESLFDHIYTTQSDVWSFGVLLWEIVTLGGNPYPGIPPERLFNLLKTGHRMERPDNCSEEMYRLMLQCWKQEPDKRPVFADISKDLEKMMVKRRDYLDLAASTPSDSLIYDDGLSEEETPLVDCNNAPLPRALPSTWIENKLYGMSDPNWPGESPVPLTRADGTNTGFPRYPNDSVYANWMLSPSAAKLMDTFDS", "experiment": "Inhibition of human RET at 1 uM relative to control"}, "[12]": {"biological_target": "Serine/threonine-protein kinase A-Raf (Homo sapiens) (UniProt P10398)", "sequence (P10398 whole entry)": "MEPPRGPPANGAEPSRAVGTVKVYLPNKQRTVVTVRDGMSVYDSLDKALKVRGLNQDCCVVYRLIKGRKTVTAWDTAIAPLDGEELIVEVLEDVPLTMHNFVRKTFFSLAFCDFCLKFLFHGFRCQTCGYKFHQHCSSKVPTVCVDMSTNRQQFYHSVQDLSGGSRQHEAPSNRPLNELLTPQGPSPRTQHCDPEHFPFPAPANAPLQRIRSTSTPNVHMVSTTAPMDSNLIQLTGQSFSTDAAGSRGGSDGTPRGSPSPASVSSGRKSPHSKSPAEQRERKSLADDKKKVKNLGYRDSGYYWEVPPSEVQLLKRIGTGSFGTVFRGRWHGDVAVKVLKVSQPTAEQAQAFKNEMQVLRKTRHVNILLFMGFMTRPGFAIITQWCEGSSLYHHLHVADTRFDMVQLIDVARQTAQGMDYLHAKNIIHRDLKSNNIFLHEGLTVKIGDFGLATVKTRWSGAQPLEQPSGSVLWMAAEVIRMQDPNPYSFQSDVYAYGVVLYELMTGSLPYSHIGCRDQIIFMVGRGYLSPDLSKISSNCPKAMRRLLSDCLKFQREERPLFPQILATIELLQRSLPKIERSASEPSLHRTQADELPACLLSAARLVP", "experiment": "Inhibition of human ARAF at 1 uM relative to control"}, "[13]": {"biological_target": "Tyrosine-protein kinase Fgr (Homo sapiens) (UniProt P09769)", "sequence (P09769 2-529 limits assumed)": "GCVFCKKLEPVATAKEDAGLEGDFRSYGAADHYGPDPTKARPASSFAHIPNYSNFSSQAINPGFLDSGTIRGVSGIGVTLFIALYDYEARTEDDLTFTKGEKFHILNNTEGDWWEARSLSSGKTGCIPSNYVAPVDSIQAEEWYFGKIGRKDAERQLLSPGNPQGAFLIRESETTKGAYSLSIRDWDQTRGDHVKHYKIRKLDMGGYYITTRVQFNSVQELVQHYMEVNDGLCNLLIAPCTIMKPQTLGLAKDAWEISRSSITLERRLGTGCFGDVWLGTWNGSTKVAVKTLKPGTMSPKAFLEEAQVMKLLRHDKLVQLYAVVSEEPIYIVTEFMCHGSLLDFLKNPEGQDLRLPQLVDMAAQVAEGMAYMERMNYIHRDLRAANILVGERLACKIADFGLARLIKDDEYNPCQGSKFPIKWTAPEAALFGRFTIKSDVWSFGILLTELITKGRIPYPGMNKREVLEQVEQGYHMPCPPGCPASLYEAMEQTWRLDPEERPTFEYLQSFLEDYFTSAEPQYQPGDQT", "experiment": "Inhibition of human FGR at 1 uM relative to control"}, "[14]": {"biological_target": "Serine/threonine-protein kinase B-raf (Homo sapiens) (UniProt P15056)", "experiment": "Inhibition of human BRAF at 1 uM relative to control"}, "[15]": {"biological_target": "Tyrosine-protein kinase Yes (Homo sapiens) (UniProt P07947)", "experiment": "Inhibition of human YES at 1 uM relative to control"}, "[16]": {"biological_target": "Platelet-derived growth factor receptor alpha (Homo sapiens) (UniProt P16234)", "sequence (P16234 whole entry)": "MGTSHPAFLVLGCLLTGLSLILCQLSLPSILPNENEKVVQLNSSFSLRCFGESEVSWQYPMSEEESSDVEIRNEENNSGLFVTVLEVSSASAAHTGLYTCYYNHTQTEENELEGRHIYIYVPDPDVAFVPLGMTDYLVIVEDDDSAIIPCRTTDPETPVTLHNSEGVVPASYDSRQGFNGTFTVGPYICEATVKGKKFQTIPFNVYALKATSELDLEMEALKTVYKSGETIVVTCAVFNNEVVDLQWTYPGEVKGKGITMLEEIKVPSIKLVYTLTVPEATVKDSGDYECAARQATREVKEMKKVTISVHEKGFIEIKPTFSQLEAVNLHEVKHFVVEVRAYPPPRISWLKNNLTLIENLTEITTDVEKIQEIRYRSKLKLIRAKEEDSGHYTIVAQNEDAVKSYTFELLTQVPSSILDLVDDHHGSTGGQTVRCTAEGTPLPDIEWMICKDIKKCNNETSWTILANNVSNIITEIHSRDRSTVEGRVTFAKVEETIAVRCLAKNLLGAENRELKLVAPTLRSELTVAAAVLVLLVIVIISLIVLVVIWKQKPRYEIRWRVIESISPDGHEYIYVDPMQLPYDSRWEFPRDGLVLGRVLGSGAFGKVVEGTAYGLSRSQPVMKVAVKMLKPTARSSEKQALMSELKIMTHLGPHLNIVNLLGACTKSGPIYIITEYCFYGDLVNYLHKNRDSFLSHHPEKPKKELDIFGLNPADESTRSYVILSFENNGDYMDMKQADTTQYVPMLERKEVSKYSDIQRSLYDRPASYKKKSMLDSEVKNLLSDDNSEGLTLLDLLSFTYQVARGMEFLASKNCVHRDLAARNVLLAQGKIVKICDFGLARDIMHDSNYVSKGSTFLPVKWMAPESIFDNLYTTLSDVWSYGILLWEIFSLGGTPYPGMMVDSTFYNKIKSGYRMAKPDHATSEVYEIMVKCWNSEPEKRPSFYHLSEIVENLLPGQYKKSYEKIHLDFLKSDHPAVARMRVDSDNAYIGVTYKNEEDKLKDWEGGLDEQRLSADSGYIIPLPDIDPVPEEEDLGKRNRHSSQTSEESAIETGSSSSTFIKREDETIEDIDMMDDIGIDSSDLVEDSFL", "experiment": "Inhibition of human PDGFRa at 1 uM relative to control"}, "[17]": {"biological_target": "Fibroblast growth factor receptor 2 (Homo sapiens) (UniProt P21802)", "experiment": "Inhibition of human FGFR2 at 1 uM relative to control"}, "OCI-AML-3 [18]": {"test_system": "OCI-AML-3", "experiment": "Induction of apoptosis in human OCI-AML3 cells harboring NRAS Q61L mutant assessed as increase in apoptotic cells after 24 hrs by annexin V/propidium iodide staining based FACS analysis", "type": "functional, cell-based", "procedure,_shortened": "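Apoptosis scored by flow cytometry after FITC-annexin V/propidium iodide dual staining following 24 h exposure, at 1 µM or a range of indicated concentrations; three independent experiments, mean with SD, one-way ANOVA.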"}, "BaF3 [19]": {"test_system": "BaF3", "experiment": "Antileukemic activity against mouse BA/F3 cells harboring NRAS-G12D mutant/luciferase allografted in immunodeficient mouse at 15 mg/kg/day, po qd administered on day 6 post implantation measured on day 20 post implantation by bioluminescence imaging method", "type": "functional", "procedure,_shortened": "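Immunodeficient mice injected via tail vein with Ba/F3-NRAS-G12D/Luc cells, dosed orally once daily (8 or 15 mg/kg/day) or vehicle for 3 weeks, n=4 per cohort; bioluminescence imaged every two days after luciferin 150 mg/kg, quantified by bio-photonic analysis.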"}, "BaF3 [20]": {"test_system": "BaF3", "experiment": "Antileukemic activity against mouse BA/F3 cells harboring NRAS-G12D mutant allografted in immunodeficient mouse assessed as median survival time at 15 mg/kg/day, po qd administered on day 6 post implantation (reference value: 23 days)", "type": "functional"}, "BaF3 [21]": {"test_system": "BaF3", "experiment": "Antileukemic activity against mouse BA/F3 cells harboring NRAS-G12D mutant allografted in immunodeficient mouse assessed as median survival time at 25 mg/kg/day, po qd administered on day 6 post implantation (reference value: 23 days)", "type": "functional"}, "OCI-AML-3 [22]": {"test_system": "OCI-AML-3", "experiment": "Antileukemic activity against human OCI-AML3 cells harboring NRAS-Q61L mutant xenografted in immunodeficient mouse assessed as tumor volume at 25 mg/kg/day, po qd administered on day 21 post implantation measured on day 20 post dose (reference value: 100%)", "type": "functional"}, "OCI-AML-3 [23]": {"test_system": "OCI-AML-3", "experiment": "Antileukemic activity against human OCI-AML3 cells harboring NRAS-Q61L mutant xenografted in immunodeficient po dosed mouse administered qd on day 21 post implantation measured on day 20 post dose", "type": "functional, organism-based"}, "Mus musculus": {"test_system": "Mus musculus", "experiment": "Toxicity in immunodeficient mouse allografted with mouse BA/F3 cells harboring NRAS-G12D mutant assessed as body weight loss at 15 to 25 mg/kg/day, po qd administered on day 6 post implantation", "type": "organism-based", "conditions": "in vivo", "procedure,_shortened": "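Immunodeficient mice were given Ba/F3-NRAS-G12D/luciferase cells by tail-vein injection and then dosed orally once daily, with a vehicle-only cohort as control. Body weight was followed during treatment. The bioluminescence cohorts had n=4 and were treated for 3 weeks.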"}, "OCI-AML-3 [24]": {"test_system": "OCI-AML-3", "experiment": "Growth inhibition of ACK1/GCK knockdown human OCI-AML3 cells harboring NRAS-Q61L mutant at 0.5 uM after 72 hrs by celltiter-glo assay", "type": "functional, cell-based"}, "[25]": {"biological_target": "Cytoplasmic tyrosine-protein kinase BMX (Homo sapiens) (UniProt P51813)", "sequence (P51813 whole entry)": "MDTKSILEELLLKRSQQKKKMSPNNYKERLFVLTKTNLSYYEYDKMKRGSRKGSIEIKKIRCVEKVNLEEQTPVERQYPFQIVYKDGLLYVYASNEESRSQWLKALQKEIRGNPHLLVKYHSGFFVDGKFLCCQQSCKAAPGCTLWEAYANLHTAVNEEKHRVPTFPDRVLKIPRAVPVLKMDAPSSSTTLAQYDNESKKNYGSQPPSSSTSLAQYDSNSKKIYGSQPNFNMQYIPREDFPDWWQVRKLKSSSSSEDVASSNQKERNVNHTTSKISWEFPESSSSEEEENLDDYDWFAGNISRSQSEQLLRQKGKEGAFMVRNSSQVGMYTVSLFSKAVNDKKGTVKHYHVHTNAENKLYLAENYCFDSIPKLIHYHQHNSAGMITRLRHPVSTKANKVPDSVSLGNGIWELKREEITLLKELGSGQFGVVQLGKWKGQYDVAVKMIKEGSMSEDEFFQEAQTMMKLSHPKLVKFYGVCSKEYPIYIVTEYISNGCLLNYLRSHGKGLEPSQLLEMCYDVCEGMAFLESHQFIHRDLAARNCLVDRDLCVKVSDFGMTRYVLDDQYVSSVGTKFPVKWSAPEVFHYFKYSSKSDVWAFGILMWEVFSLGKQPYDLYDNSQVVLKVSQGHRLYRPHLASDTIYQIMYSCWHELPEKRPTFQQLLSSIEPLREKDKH", "conditions": "1 uM"}, "[26]": {"biological_target": "Proto-oncogene tyrosine-protein kinase Src (Homo sapiens) (UniProt P12931)", "sequence (P12931 2-536 limits assumed)": "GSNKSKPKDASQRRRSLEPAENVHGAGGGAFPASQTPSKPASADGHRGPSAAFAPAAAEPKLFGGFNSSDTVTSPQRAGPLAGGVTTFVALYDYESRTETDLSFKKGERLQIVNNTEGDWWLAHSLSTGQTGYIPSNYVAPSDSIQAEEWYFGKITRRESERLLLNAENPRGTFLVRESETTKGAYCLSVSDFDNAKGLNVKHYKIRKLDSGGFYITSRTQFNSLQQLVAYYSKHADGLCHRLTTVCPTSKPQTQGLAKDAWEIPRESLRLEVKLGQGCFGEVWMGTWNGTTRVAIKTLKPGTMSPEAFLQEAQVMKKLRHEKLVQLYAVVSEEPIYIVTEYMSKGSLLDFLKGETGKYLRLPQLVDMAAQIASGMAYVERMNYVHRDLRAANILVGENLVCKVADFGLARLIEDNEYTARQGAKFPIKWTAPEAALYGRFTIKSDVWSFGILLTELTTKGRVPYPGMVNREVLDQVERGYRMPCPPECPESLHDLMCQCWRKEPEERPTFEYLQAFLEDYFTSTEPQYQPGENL", "conditions": "1 uM"}, "BaF3 [27]": {"test_system": "BaF3", "experiment": "Induction of apoptosis in mouse BA/F3 cells expressing NRAS-G12D mutant assessed as increase in cleaved caspase-3 levels at 1 uM after 24 hrs by Western blot analysis", "type": "functional, cell-based", "procedure,_shortened": "as §1"}, "BaF3 [28]": {"test_system": "BaF3", "experiment": "Induction of apoptosis in mouse BA/F3 cells expressing NRAS-G12D mutant assessed as decrease in bcl2 levels at 1 uM after 24 hrs by Western blot analysis", "type": "functional, cell-based", "procedure,_shortened": "as §1"}, "BaF3 [29]": {"test_system": "BaF3", "experiment": "Induction of apoptosis in mouse BA/F3 cells expressing NRAS-G12D mutant assessed as decrease in MCL1 levels at 1 uM after 24 hrs by Western blot analysis", "type": "functional, cell-based", "procedure,_shortened": "as §1"}}, "note": "Active and inactive are the calls of the source. The calls are words filed in the database; no cut-off is given here."}
{"smiles": "Cc1ccc(NC(=O)c2cccc(C(F)(F)F)c2)cc1N1Cc2cnc(N)nc2N(C)C1=O", "values": [{"measurement": "AUC(0-inf)", "setting": "[1]", "value": 52500, "unit": "ng·h/mL"}, {"measurement": "AUC(0-t)", "setting": "[2]", "value": 36400, "unit": "ng·h/mL"}, {"measurement": "half-life", "setting": "[3]", "value": 12.4, "unit": "h"}, {"measurement": "Tmax", "setting": "[4]", "value": 2.7, "unit": "h"}, {"measurement": "MRT inf", "setting": "[5]", "value": 18.1, "unit": "h"}, {"measurement": "Activity", "setting": "BaF3 [6]", "value": "Active"}, {"measurement": "Activity", "setting": "BaF3 [7]", "value": "Active"}, {"measurement": "inhibition", "setting": "[8]", "value": 96.4, "unit": "%"}, {"measurement": "inhibition", "setting": "[9]", "value": 98, "unit": "%"}, {"measurement": "inhibition", "setting": "[10]", "value": 98.1, "unit": "%"}, {"measurement": "inhibition", "setting": "[11]", "value": 98.7, "unit": "%"}, {"measurement": "inhibition", "setting": "[12]", "value": 99, "unit": "%"}, {"measurement": "inhibition", "setting": "[13]", "value": 99.1, "unit": "%"}, {"measurement": "inhibition", "setting": "[14]", "value": 99.1, "unit": "%"}, {"measurement": "inhibition", "setting": "[15]", "value": 99.7, "unit": "%"}, {"measurement": "inhibition", "setting": "[16]", "value": 95, "unit": "%"}, {"measurement": "inhibition", "setting": "[17]", "value": 93.5, "unit": "%"}, {"measurement": "Activity", "setting": "OCI-AML-3 [18]", "value": "Dose-dependent effect"}, {"measurement": "Activity", "setting": "BaF3 [19]", "value": ">50", "unit": "%"}, {"measurement": "MSD", "setting": "BaF3 [20]", "value": 29, "unit": "days"}, {"measurement": "MSD", "setting": "BaF3 [21]", "value": 35, "unit": "days"}, {"measurement": "Activity", "setting": "OCI-AML-3 [22]", "value": 14.9, "unit": "%"}, {"measurement": "Activity", "setting": "OCI-AML-3 [23]", "value": "Dose-dependent effect"}, {"measurement": "Activity", "setting": "Mus musculus", "value": "Non-Toxic"}, {"measurement": "growth inhibition (GI)", "setting": "OCI-AML-3 [24]", "value": "Active"}, {"measurement": "inhibition", "setting": "[25]", "value": 99.4, "unit": "%"}, {"measurement": "inhibition", "setting": "[26]", "value": 100, "unit": "%"}]}
{"smiles": "CC(=O)N1CCN(c2ccc(Nc3ncc4c(n3)N(C)C(=O)N(c3cc(NC(=O)c5cccc(C(F)(F)F)c5)ccc3C)C4)cn2)CC1", "values": [{"measurement": "Activity", "setting": "BaF3 [27]", "value": "Active"}, {"measurement": "Activity", "setting": "BaF3 [28]", "value": "Active"}, {"measurement": "Activity", "setting": "BaF3 [29]", "value": "Active"}]}
